Measurements published in ChEMBL document CHEMBL1135898, “Synthesis and antimycobacterial activity of 6-arylpurines: the requirements for the N-9 substituent in active antimycobacterial purines” (J Med Chem, 2002).
In brackets after ≈: the same amount, converted by molar mass.

Key:
Assay type in all cases: functional
[1] = system: Mycobacterium tuberculosis; assay: Minimum Inhibitory Concentration against drug-resistant strain resistant to Ciprofloxacin
Summary of the method: (§1)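 MICs by microplate alamar blue assay against M. tuberculosis strains resistant to isoniazid (ATCC 35822), rifampin (ATCC 35838), ethambutol, kanamycin or ciprofloxacin, drug-sensitive strain Erdman, and M. avium (ATCC 25291). MIC = minimum concentration giving 90% growth inhibition.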

[2] = system: Mycobacterium tuberculosis; assay: Minimum Inhibitory Concentration against drug-resistant strain resistant to Ethambutol; summary of the method: as §1
[3] = system: Mycobacterium tuberculosis; assay: Minimum Inhibitory Concentration against drug-resistant strain resistant to Isoniazid; summary of the method: as §1
[4] = system: Mycobacterium tuberculosis; assay: Minimum Inhibitory Concentration against drug-resistant strain resistant to Rifampin; summary of the method: as §1

## Clc1nc(-c2ccco2)c2ncn(Cc3ccccc3)c2n1
[1]
  MIC: < 0.39 µg/mL
[2]
  MIC: < 0.39 µg/mL
[3]
  MIC: 3.13 µg/mL (≈ 10.1 µM)
[4]
  MIC: 1.56 µg/mL (≈ 5.02 µM)
